Columns and labels:
[1] = target: T1, apo-human transferrin (apo-hTf) (Homo sapiens, UniProt P02787); assay: UV-Vis absorbance titration of apo-hTf; assay type: binding
[2] = target: T1, apo-human transferrin (apo-hTf); assay: Fluorescence quenching of apo-hTf; assay type: binding; settings: for biomolecular quenching rate constant kq: kq=Ksv/τ0; for Stern-Volmer quenching constant Ksv / number of binding sites n: pH 7.4; for quenching association constant Ka: pH 7.4, modified Stern-Volmer
Procedure, shortened: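 Intrinsic fluorescence of apo-hTf in Tris-HCl pH 7.4 was titrated with test compound (Tris-HCl/2% DMSO). Conditions: excitation 280 nm, emission 290–500 nm, slits 10/5 nm, 1.0 cm quartz cell, at 296, 303, 310 and 317 K, triplicate titrations. Intensities were corrected for inner filter effect using absorbances at excitation and emission wavelengths. Ksv came from Stern-Volmer plots of F0/F vs [Q]; kq = Ksv/τ0 (τ0 ~1.0×10−8); Ka and n came from the modified Stern-Volmer equation.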

[3] = target: T1, apo-human transferrin (apo-hTf); assay: Thermodynamic parameters of apo-hTf complex formation; assay type: binding
Procedure, shortened: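 Ksv values were obtained from apo-hTf fluorescence quenching at pH 7.4 at 296, 303, 310 and 317 K. ΔH°, ΔS° and ΔG° were derived from linear regression of ln(Ksv) vs 1/T (Van't Hoff equation).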

[4] = target: T1, apo-human transferrin (apo-hTf); assay: Fluorescence resonance energy transfer; assay type: binding
Procedure, shortened: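 Emission spectrum of 1.0×10−5 mol L−1 apo-hTf and absorption spectrum of 1.0×10−5 mol L−1 test compound were recorded in 20 mM Tris-HCl pH 7.4 at room temperature, 260–450 nm, and their spectral overlap determined. E was calculated from apo-hTf fluorescence without and with equimolar test compound. R0 and donor–acceptor distance r came from Förster equations.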

[5] = target: T1, apo-human transferrin (apo-hTf); assay: Far-UV circular dichroism titration of apo-hTf, secondary structure content
Procedure, shortened: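 Apo-hTf (4.0×10−7 mol L−1) in 2 mM Tris-HCl pH 7.4 was titrated with a 1.0×10−3 mol L−1 stock of test compound in Tris-HCl/2% DMSO, to final 0–2.4×10−6 mol L−1. Far-UV CD was recorded from 190–250 nm under nitrogen in a 1.0 cm cell: six scans at 100 nm/min. Baseline was buffer ± DMSO at room temperature. α-Helix was derived from MRE at 208 nm; β-sheet and random coil by the CD-RRG method.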

[6] = test system: human breast adenocarcinoma cell line, MCF-7; settings: read-out: IC50 (±SD), MCF-7, ref 19; cited from earlier work
[7] = test system: human colorectal adenocarcinoma cell line, HT-29; settings: read-out: IC50 (±SD), HT-29, ref 19; cited from earlier work

T1 sequence (P02787 20-698): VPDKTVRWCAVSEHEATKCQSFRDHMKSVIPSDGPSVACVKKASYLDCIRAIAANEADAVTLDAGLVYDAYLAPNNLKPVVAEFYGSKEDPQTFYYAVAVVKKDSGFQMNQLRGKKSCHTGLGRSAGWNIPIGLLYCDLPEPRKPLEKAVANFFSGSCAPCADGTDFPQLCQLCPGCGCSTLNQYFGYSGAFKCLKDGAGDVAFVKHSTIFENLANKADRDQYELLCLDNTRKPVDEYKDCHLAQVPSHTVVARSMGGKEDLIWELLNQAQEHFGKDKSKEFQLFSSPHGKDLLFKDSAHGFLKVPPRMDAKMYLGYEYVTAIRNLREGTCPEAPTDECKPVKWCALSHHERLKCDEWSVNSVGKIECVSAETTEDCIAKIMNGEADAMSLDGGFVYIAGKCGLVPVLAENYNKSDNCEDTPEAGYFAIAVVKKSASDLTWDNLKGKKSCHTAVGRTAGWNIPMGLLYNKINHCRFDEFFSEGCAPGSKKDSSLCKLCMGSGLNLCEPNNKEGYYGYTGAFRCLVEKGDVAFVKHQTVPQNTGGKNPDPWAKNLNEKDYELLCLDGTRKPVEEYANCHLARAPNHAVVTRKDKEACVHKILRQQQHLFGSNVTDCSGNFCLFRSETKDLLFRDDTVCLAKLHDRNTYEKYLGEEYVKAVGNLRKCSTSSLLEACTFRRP

**Q.** What does the source list for `C1CCCC1.C1CCCC1.[Cl][W][Cl]` [Cp2WCl2]?
**A.** Ka at 280 nm ([1]; absorbance at 280 nm): 2930 M⁻¹; Ka at 361 nm ([1]; absorbance at 361 nm): 2980 M⁻¹; Association constants, Ka, 280 nm ([1]; absorbance of apo-hTf at 280 nm, pH 7.4): 2.93 10^3 M^−1; Association constants, Ka, 361 nm ([1]; absorbance of apo-hTf at 361 nm, pH 7.4): 2.98 10^3 M^−1; biomolecular quenching rate constant kq ([2]; 296 K): 1.61e+11 M⁻¹ s⁻¹; Stern-Volmer quenching constant Ksv ([2]; 296 K): 1610 M⁻¹; number of binding sites n ([2]; 296 K): 1.16; quenching association constant Ka ([2]; 296 K): 7800 M⁻¹; biomolecular quenching rate constant kq ([2]; 303 K): 1.76e+11 M⁻¹ s⁻¹; Stern-Volmer quenching constant Ksv ([2]; 303 K): 1760 M⁻¹; number of binding sites n ([2]; 303 K): 1.13; quenching association constant Ka ([2]; 303 K): 6000 M⁻¹; biomolecular quenching rate constant kq ([2]; 310 K): 1.89e+11 M⁻¹ s⁻¹; Stern-Volmer quenching constant Ksv ([2]; 310 K): 1890 M⁻¹; number of binding sites n ([2]; 310 K): 1.08; quenching association constant Ka ([2]; 310 K): 4200 M⁻¹; biomolecular quenching rate constant kq ([2]; 317 K): 2.09e+11 M⁻¹ s⁻¹; Stern-Volmer quenching constant Ksv ([2]; 317 K): 2090 M⁻¹; number of binding sites n ([2]; 317 K): 1.04; quenching association constant Ka ([2]; 317 K): 3200 M⁻¹; ∆G° ([3]; 296 K): -4.343 kcal/mol; ∆G° ([3]; 303 K): -4.498 kcal/mol; ∆G° ([3]; 310 K): -4.653 kcal/mol; ∆G° ([3]; 317 K): -4.809 kcal/mol; ∆H° ([3]; pH 7.4, from Ksv at 296-317 K): 2.24 kcal/mol; ∆S° ([3]; pH 7.4, from Ksv at 296-317 K): 93.12 J/mol K; Förster critical energy transfer distance R0 ([4]; k^2=2/3, n=1.336, ØD=0.118): 4.53 nm; binding distance r (donor-acceptor) ([4]; k^2=2/3, n=1.336, ØD=0.118): 6.05 nm; efficiency of energy transfer E ([4]; room temperature, 1.0×10^−5 mol L^−1 each): 0.15; other secondary structure content of apo-hTf ([5]; compound concentration 0.4 (M)): 18.3%; random coil content of apo-hTf ([5]; compound concentration 0.4 (M)): 33.7%; α-helix content of apo-hTf ([5]; compound concentration 0.4 (M)): 29.8%; β-sheet content of apo-hTf ([5]; compound concentration 0.4 (M)): 18.2%; other secondary structure content of apo-hTf ([5]; compound concentration 0.8 (M)): 18.4%; random coil content of apo-hTf ([5]; compound concentration 0.8 (M)): 33.8%; α-helix content of apo-hTf ([5]; compound concentration 0.8 (M)): 29.5%; β-sheet content of apo-hTf ([5]; compound concentration 0.8 (M)): 18.3%; other secondary structure content of apo-hTf ([5]; compound concentration 1.2 (M)): 18.6%; random coil content of apo-hTf ([5]; compound concentration 1.2 (M)): 33.9%; α-helix content of apo-hTf ([5]; compound concentration 1.2 (M)): 29.1%; β-sheet content of apo-hTf ([5]; compound concentration 1.2 (M)): 18.4%; other secondary structure content of apo-hTf ([5]; compound concentration 1.6 (M)): 19.1%; random coil content of apo-hTf ([5]; compound concentration 1.6 (M)): 34.1%; α-helix content of apo-hTf ([5]; compound concentration 1.6 (M)): 28.3%; β-sheet content of apo-hTf ([5]; compound concentration 1.6 (M)): 18.5%; other secondary structure content of apo-hTf ([5]; compound concentration 2 (M)): 19.2%; random coil content of apo-hTf ([5]; compound concentration 2 (M)): 34.3%; α-helix content of apo-hTf ([5]; compound concentration 2 (M)): 27.9%; β-sheet content of apo-hTf ([5]; compound concentration 2 (M)): 18.6%; other secondary structure content of apo-hTf ([5]; compound concentration 2.4 (M)): 19.4%; random coil content of apo-hTf ([5]; compound concentration 2.4 (M)): 34.4%; α-helix content of apo-hTf ([5]; compound concentration 2.4 (M)): 27.5%; β-sheet content of apo-hTf ([5]; compound concentration 2.4 (M)): 18.7%; IC50 [6]: 630 µM; IC50 [7]: 1000 µM

— article PMC7668563 (International journal of molecular biology (Edmond, Okla.), 2020)
